# Format: in vivo, rhesus macaques
# Summary of the method: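 Six rhesus macaques (3 female, 3 male), fasted overnight, under isoflurane anaesthesia, received test compound i.v. at 165.4 ± 28.5 MBq (21.8±5.9 MBq/kg) in 5 mL over 2 min. Venous samples (0.5 mL) were taken from the second saphenous cannula at 10, 20, 40, 60, 90 s and 2–180 min. Radioactivity in whole blood and plasma was gamma-counted and expressed as %ID/mL.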
smiles,measurement,setting,value
"O=C(O)C[18F] [^18F-FACE, ^18F-fluoroacetate]","blood clearance half-time, fast phase","i.v., bi-exponential, fast phase between 3 and 18 min",4 min
same,"blood clearance half-time, slow phase","i.v., bi-exponential, slow phase until 180 min",250 min
same,partition of radioactivity in the blood: plasma,stable throughout the study,70%
same,partition of radioactivity in the blood: red blood cells,stable throughout the study,30%

# — paper PMC3902791 (Molecular imaging and biology : MIB : the official …, 2012)
